Active and inactive are the calls of the source. The calls are words filed in the database; no cut-off is given here.
Tests used:
[1] = target: T1, 5-hydroxytryptamine receptor 2C (Rattus norvegicus, UniProt P08909); test: Efficacy (pEC50) was evaluated for 5-HT2C receptor-mediated stimulation of IP3 formation in vitro in choroid plexus of the rat; assay type: functional, tissue-based
T1 sequence (P08909 whole entry): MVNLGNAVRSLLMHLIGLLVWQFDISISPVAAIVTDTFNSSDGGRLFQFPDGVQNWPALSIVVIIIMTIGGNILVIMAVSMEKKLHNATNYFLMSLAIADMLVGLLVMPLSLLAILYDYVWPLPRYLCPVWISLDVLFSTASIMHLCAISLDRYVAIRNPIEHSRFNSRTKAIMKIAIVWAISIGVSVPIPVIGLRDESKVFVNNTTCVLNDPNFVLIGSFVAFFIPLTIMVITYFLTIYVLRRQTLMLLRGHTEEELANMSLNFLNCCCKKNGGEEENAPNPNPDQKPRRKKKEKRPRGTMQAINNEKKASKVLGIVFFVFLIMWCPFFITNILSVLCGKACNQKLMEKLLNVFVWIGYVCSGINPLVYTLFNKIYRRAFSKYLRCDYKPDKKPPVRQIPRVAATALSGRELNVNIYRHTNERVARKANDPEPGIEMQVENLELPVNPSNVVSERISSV
Outline: (§1)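 Rat choroid plexus preloaded with [³H]myoinositol for 1 h at 37 °C in oxygenated Krebs. LiCl 10 mM and pargyline 10 µM added, then compound 10 min later. Six concentrations, top 0.1 mM, incubated 0.5 h at 37 °C. Stopped with HClO₄/EDTA, then IP₃ isolated. Three measures per point. Intrinsic activity is the maximum relative to 10 µM 5HT.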

[2] = target: T2, 5-hydroxytryptamine receptor 2C (Rattus norvegicus) (UniProt P08909); test: Intrinsic 5-HT 2c receptor activity as induced IP3 turnover in vitro in rat choroid plexus; assay type: functional, tissue-based; outline: as §1
T2 sequence (whole entry): T1 sequence (P08909 whole entry)

[3] = target: T2, 5-hydroxytryptamine receptor 2C (Rattus norvegicus); test: Induction of penile erection in rats after subcutaneous administration, indicative of 5-HT 2c receptor activation; assay type: functional, organism-based
Outline: (§2)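 Male erection counts in RORO rats, 8 per dose, over 45 min. Drug is given in 0.3% Tween-80 in saline, sc at 5 mL/kg or orally at 10 mL/kg. Vehicle controls are included, and doses are expressed as salt weight. ED₅₀ by probit analysis, or the approximate dose at which half the rats respond.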

[4] = target: T2, 5-hydroxytryptamine receptor 2C (Rattus norvegicus); test: Induction of penile erection in rats following p.o. administration, indicative of 5-HT 2c receptor activation; assay type: functional, organism-based; outline: as §2
[5] = target: T3, 5-hydroxytryptamine receptor 2C (Homo sapiens, UniProt P28335); test: Binding affinity against human 5-hydroxytryptamine 2C receptor using displacement of [3H]DOB
T3 sequence (P28335 whole entry): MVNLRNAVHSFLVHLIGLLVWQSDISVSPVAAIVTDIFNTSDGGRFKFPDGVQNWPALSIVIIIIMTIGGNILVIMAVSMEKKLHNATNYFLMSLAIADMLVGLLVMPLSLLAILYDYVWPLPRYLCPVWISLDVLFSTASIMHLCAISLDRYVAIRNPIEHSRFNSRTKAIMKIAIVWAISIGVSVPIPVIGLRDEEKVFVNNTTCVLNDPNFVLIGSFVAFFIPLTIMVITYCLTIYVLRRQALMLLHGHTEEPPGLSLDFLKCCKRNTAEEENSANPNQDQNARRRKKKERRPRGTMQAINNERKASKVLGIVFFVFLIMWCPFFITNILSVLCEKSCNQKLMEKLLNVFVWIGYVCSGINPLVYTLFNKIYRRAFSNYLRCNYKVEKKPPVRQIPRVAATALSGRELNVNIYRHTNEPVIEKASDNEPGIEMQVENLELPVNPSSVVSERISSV

[6] = target: 5-hydroxytryptamine receptor 2A (Homo sapiens, UniProt P28223); test: Binding affinity against human 5-hydroxytryptamine 2A receptor using displacement of [3H]5-HT
[7] = test system: Rattus norvegicus; test: Compound was tested in schedule induced polydipsia in rats expressed as %maximum suppression at minimum effective dose of 3 mg/kg intraperitoneally; assay type: functional; settings: route intraperitoneal
[8] = target: T2, 5-hydroxytryptamine receptor 2C (Rattus norvegicus); test: Efficacy (pEC50) was evaluated for 5-HT2C receptor-mediated stimulation of IP3 formation in vitro in choroid plexus of the rat; inactive; assay type: functional, tissue-based; outline: as §1
[9] = test system: Rattus norvegicus; test: Compound was tested in schedule induced polydipsia in rats expressed as %maximum suppression at minimum effective dose of 10 mg/kg intraperitoneally; assay type: functional; settings: route intraperitoneal
[10] = test system: Rattus norvegicus; test: Compound was tested in schedule induced polydipsia in rats expressed as %maximum suppression at minimum effective dose of 30 mg/kg intraperitoneally; assay type: functional; settings: route intraperitoneal
[11] = test system: Rattus norvegicus; test: Compound was tested in schedule induced polydipsia in rats expressed as %maximum suppression at minimum effective dose of 1 mg/kg intraperitoneally; assay type: functional; settings: route intraperitoneal
[12] = target: T2, 5-hydroxytryptamine receptor 2C (Rattus norvegicus); test: The compound was tested for induction of penile erection in rats after peroral administration; Inactive; assay type: functional, organism-based; outline: as §2

Chain of 5-hydroxytryptamine receptor 2A (P28223 whole entry): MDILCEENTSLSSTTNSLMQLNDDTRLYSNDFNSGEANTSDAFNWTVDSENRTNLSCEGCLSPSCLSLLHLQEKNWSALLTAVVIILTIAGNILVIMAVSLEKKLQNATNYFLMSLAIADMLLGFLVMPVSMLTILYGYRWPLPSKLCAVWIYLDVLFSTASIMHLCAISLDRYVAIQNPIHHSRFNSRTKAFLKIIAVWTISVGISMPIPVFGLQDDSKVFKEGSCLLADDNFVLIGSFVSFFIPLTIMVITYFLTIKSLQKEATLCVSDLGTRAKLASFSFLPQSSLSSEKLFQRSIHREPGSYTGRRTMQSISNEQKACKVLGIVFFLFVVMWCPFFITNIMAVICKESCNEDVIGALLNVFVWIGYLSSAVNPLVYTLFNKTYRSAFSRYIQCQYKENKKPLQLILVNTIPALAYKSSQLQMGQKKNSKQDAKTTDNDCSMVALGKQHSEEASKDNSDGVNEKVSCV

Compound | EC50 [1] [nM] | Efficacy [2] | ED50 [3] [mg/kg] | ED50 [4] [mg/kg] | Ki [5] [nM] | Ki [6] [nM] | Max suppression [7] [%] | Log EC50 [8] | Max suppression [9] [%] | Max suppression [10] [%] | Max suppression [11] [%] | ED50 [12]
C[C@@H](N)Cn1ccc2cc(F)c(Cl)cc21 | 3160 | 1 | 2.1 | > 30 | 10 | 79.4 |  |  |  |  |  | 
COc1ccc2c(ccn2CC(C)N)c1 (stereo not given) | 10000 | 0.3 | > 10 |  | 794 |  |  |  |  |  |  | 
CC(N)Cn1ccc2cc(F)ccc21 (stereo not given) | 1580 | 1 | 1 | 2.7 | 6.31 | 158 | -97 |  |  |  |  | 
Cc1cccc2c1ccn2CC(C)N (stereo not given) | 2510 | 0.6 | 3.2 | > 30 | 6.31 | 100 |  |  |  |  |  | 
COc1cccc2c1Cc1ccn(CC(C)N)c1-2 (stereo not given) |  |  | > 10 |  | 100 | 3160 |  | inactive |  |  |  | 
C[C@H](N)Cn1ccc2cc(F)c(Cl)cc21 | 200 | 1 | 0.5 | 5.5 | 1.26 | 31.6 |  |  | -90 |  |  | 
CC(N)Cn1ccc2cc(Cl)c(F)cc21 (stereo not given) | 398 | 1 | 1 | 15 | 2 | 39.8 | -88 |  |  |  |  | 
COc1cccc2c1ccn2CC(C)N (stereo not given) | 12600 | 0.3 | > 10 |  | 126 |  |  |  |  |  |  | 
Cc1ccc2ccn(CC(C)N)c2c1 (stereo not given) | 7940 | 0.9 | 3.3 | > 30 | 15.8 | 794 |  |  |  |  |  | 
C[C@H](N)Cn1ccc2c(Cl)c(F)ccc21 | 316 | 1 | 2.7 | > 30 | 1.26 | 39.8 | -97 |  |  |  |  | 
CC(N)Cn1ccc2c1-c1cc(F)ccc1C2(C)C (stereo not given) | 200 | 1 | 2.7 | > 30 | 5.01 | 31.6 |  |  |  |  |  | 
Cc1ccc2c(c1)-c1c(ccn1CC(C)N)C2(C)C (stereo not given) | 200 | 1 | 0.9 | 10 | 3.16 | 100 |  |  | -76 |  |  | 
CC(N)Cn1ccc2cc(Cl)ccc21 (stereo not given) | 2000 | 0.9 | 2.3 | > 30 | 7.94 | 200 |  |  |  |  |  | 
C[C@@H](N)Cn1ccc2cc(F)c(F)cc21 | 126 | 1 | 2.7 | 30 | 3.98 | 100 |  |  |  |  |  | 
C[C@H](N)Cn1ccc2cc(F)c(F)cc21 | 200 | 1 | 0.3 | 10 | 1 | 100 | -73 |  |  |  |  | 
COc1ccc2c(c1)Cc1ccn(CC(C)N)c1-2 (stereo not given) | 2000 | 1 | > 10 |  | 12.6 | 398 |  |  |  |  |  | 

Compound | EC50 [1] [nM] | Efficacy [2] | ED50 [3] [mg/kg] | ED50 [4] [mg/kg] | Ki [5] [nM] | Ki [6] [nM] | Max suppression [7] [%] | Log EC50 [8] | Max suppression [9] [%] | Max suppression [10] [%] | Max suppression [11] [%] | ED50 [12]
COc1cccc2c1-c1c(ccn1CC(C)N)C2 (stereo not given) | 6310 | 0.7 | > 10 |  | 12.6 | 398 |  |  |  |  |  | 
CNCCC(Oc1ccc(C(F)(F)F)cc1)c1ccccc1 (stereo not given) [FLUOXETINE] |  |  |  |  |  |  |  |  |  | -11 |  | 
CC(N)Cn1ccc2c(F)cccc21 (stereo not given) | 1260 | 0.7 | > 10 |  | 7.94 | 158 |  |  |  |  |  | 
COc1ccc2c(c1)-c1c(ccn1CC(C)N)C2(C)C (stereo not given) | 100 | 1 | 0.5 | 10 | 0.398 | 10 |  |  |  |  | -75 | 
Cc1ccc2c(ccn2CC(C)N)c1 (stereo not given) | 2510 | 0.9 | > 10 |  | 63.1 | 794 |  |  |  |  |  | 
CC(N)Cn1ccc2c1-c1cc(Cl)ccc1C2 (stereo not given) | 2510 | 0.8 | 2.7 | > 30 | 3.98 | 200 |  |  |  |  |  | 
CC(N)Cn1ccc2c1-c1cc(Br)ccc1C2 (stereo not given) | 2510 | 1 | > 10 |  | 3.98 | 100 |  |  |  |  |  | 
CC(N)Cn1ccc2c1-c1cc(F)ccc1C2 (stereo not given) | 631 | 1 | 1.5 | > 30 | 3.16 | 200 |  |  |  |  |  | 
COc1ccc2c(c1)-c1c(ccn1C[C@H](C)N)C2 | 251 | 1 | 1.2 | 10 | 1 | 126 |  |  |  |  | -97 | 
COc1ccc2c(c1)-c1c(ccn1C[C@@H](C)N)C2 | 7940 | 0.8 | 2 | > 30 | 3.98 | 126 |  |  |  |  |  | 
CC(N)Cc1c[nH]c2ccc(F)cc12 (stereo not given) | 158 | 0.9 | 0.8 | 9.9 | 10 | 63.1 |  |  |  |  | -96 | 
C[C@@H](N)Cn1ccc2c(Cl)c(F)ccc21 | 794 | 0.9 | 3.3 |  | 1.26 | 10 |  |  |  |  |  | inactive
COc1ccc2c(c1)-c1c(ccn1CC(C)N)C2 (stereo not given) | 398 | 1 | 0.6 | 11 | 1 | 126 |  |  | -79 |  |  | 
CC(N)Cn1ccc2ccc(F)cc21 (stereo not given) | 631 | 1 | 0.3 | > 30 | 3.98 | 251 |  |  |  |  |  | 
CC(N)Cn1ccc2cc(Br)ccc21 (stereo not given) | 2000 | 0.8 | 4 | > 30 | 3.98 | 158 |  |  |  |  |  | 
Cc1ccc2c(c1)-c1c(ccn1CC(C)N)C2 (stereo not given) | 501 | 1 | > 10 |  | 7.94 | 63.1 |  |  |  |  |  | 
